Laboratory results reported in ChEMBL document CHEMBL1124712, “Pre- and postsynaptic dopaminergic activities of indolizidine and quinolizidine derivatives of 3-(3-hydroxyphenyl)-N-(n-propyl)piperidine (3-PPP). Further developments of a dopamine receptor model” (J Med Chem, 1990).
Active and inactive are the calls of the source. The rule behind the calls is not given here.

What was measured:
[1] = target: T1, D(2) dopamine receptor (Rattus norvegicus, UniProt P61169); assay: In vitro inhibition of [3H]N-0437 binding to Dopamine receptor D2 in rat striatal membranes; format: cell membranes, Membrane
T1 sequence (P61169 whole entry): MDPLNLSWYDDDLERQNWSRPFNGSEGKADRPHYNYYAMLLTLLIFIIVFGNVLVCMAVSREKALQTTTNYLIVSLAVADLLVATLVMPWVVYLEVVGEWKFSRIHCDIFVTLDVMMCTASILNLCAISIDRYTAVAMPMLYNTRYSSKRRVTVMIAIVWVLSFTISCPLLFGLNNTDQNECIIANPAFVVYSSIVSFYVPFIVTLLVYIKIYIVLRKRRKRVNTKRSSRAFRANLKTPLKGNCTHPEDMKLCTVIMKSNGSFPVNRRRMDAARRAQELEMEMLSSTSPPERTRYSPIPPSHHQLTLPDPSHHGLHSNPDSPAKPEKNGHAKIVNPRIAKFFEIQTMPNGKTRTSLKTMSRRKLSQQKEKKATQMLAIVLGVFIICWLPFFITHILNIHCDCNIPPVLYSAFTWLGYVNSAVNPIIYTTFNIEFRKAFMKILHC

[2] = target: T1, D(2) dopamine receptor; assay: In vitro inhibition of [3H]spiperone binding to Dopamine receptor D2 in rat striatal membranes; format: cell membranes, Membrane
[3] = system: Rattus norvegicus; assay: DOPA accumulation in normal rat striatal region at 100 umol/kg expressed as percent of control; format: functional
[4] = system: Rattus norvegicus; assay: DOPA accumulation in normal rat cortex at 100 umol/kg expressed as percent of control; format: functional
[5] = system: Rattus norvegicus; assay: DOPA accumulation in normal rat limbic region at 100 umol/kg expressed as percent of control; format: functional, Limbic system
[6] = system: Rattus norvegicus; assay: Locomotor activity in normal rat at 100 umol/kg expressed as percent of control; format: functional
Method in brief: (§1)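 Untreated rats were given the test drug sc. Locomotor activity was recorded with motility meters and expressed as percent of controls, with significance by Student's t test (p < 0.05).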

[7] = system: Rattus norvegicus; assay: Locomotor activity in reserpine-pretreated ratat the dose of 50 umol/kg; Accumulation counts/30 min; format: functional
[8] = system: Rattus norvegicus; assay: DOPA accumulation in reserpine-pretreated rat cortex after subcutaneous administration of 50 umol/kg; Inactive; format: functional, organism-based
[9] = system: Rattus norvegicus; assay: DOPA accumulation in reserpine-pretreated rat limbic region after subcutaneous administration of 50 umol/kg; Range is 0.44-3.5; format: functional; conditions: Limbic system, sc
[10] = system: Rattus norvegicus; assay: DOPA accumulation in normal rat striatal region at 50 umol/kg expressed as percent of control; Inactive; format: functional, organism-based
[11] = system: Rattus norvegicus; assay: DOPA accumulation in normal rat limbic region at 50 umol/kg expressed as percent of control; Inactive; format: functional, organism-based; conditions: Limbic system
[12] = system: Rattus norvegicus; assay: DOPA accumulation in normal rat cortex at 50 umol/kg expressed as percent of control; format: functional
[13] = system: Rattus norvegicus; assay: Locomotor activity in normal rat at 50 umol/kg expressed as percent of control; format: functional; method in brief: as §1
[14] = system: Rattus norvegicus; assay: Locomotor activity in reserpine-pretreated rat at the dose of 50 umol/kg; Accumulation counts/30 min; format: functional
[15] = system: Rattus norvegicus; assay: DOPA accumulation in reserpine-pretreated rat cortex after subcutaneous administration; Inactive; format: functional, organism-based
[16] = system: Rattus norvegicus; assay: DOPA accumulation in reserpine-pretreated rat limbic region after subcutaneous administration; format: functional; conditions: Limbic system, sc
[17] = system: Rattus norvegicus; assay: Locomotor activity in normal rat at 0.8 umol/kg expressed as percent of control; format: functional
[18] = system: Rattus norvegicus; assay: DOPA accumulation in reserpine-pretreated rat striatal region after subcutaneous administration; format: functional; conditions: sc
[19] = system: Rattus norvegicus; assay: DOPA accumulation in normal rat striatal region at 27 umol/kg expressed as percent of control; format: functional
[20] = system: Rattus norvegicus; assay: DOPA accumulation in normal rat cortex at 213 umol/kg expressed as percent of control; Inactive; format: functional, organism-based
[21] = system: Rattus norvegicus; assay: DOPA accumulation in normal rat cortex at 27 umol/kg expressed as percent of control; Inactive; format: functional, organism-based
[22] = system: Rattus norvegicus; assay: DOPA accumulation in normal rat limbic region at 213 umol/kg expressed as percent of control; format: functional, Limbic system
[23] = system: Rattus norvegicus; assay: Locomotor activity in normal rat at 213 umol/kg expressed as percent of control; format: functional
[24] = system: Rattus norvegicus; assay: Locomotor activity in reserpine-pretreated ratat the dose of 213 umol/kg; Accumulation counts/30 min; format: functional
[25] = system: Rattus norvegicus; assay: Locomotor activity in reserpine-pretreated rat at the dose of 100 umol/kg; Accumulation counts/30 min; format: functional
[26] = system: Rattus norvegicus; assay: DOPA accumulation in normal rat striatal region at 50 umol/kg expressed as percent of control; format: functional
[27] = system: Rattus norvegicus; assay: DOPA accumulation in normal rat limbic region at 50 umol/kg expressed as percent of control; format: functional, Limbic system
[28] = system: Rattus norvegicus; assay: DOPA accumulation in normal rat cortex at 50 umol/kg expressed as percent of control; Inactive; format: functional, organism-based
[29] = system: Rattus norvegicus; assay: Locomotor activity in normal rat at 3.1 umol/kg expressed as percent of control; format: functional; method in brief: as §1
[30] = system: Rattus norvegicus; assay: DOPA accumulation in normal rat striatal region at 0.8 umol/kg expressed as percent of control; format: functional
[31] = system: Rattus norvegicus; assay: DOPA accumulation in normal rat cortex at 0.8 umol/kg expressed as percent of control; Inactive; format: functional, organism-based
[32] = system: Rattus norvegicus; assay: DOPA accumulation in normal rat limbic region at 0.8 umol/kg expressed as percent of control; format: functional, Limbic system
[33] = system: Rattus norvegicus; assay: DOPA accumulation in normal rat limbic region at 27 umol/kg expressed as percent of control; format: functional, Limbic system
[34] = system: Rattus norvegicus; assay: Locomotor activity in normal rat at 1.6 umol/kg expressed as percent of control; format: functional
[35] = system: Rattus norvegicus; assay: Locomotor activity in reserpine-pretreated ratat the dose of 13 umol/kg; Accumulation counts/30 min; format: functional
[36] = system: Rattus norvegicus; assay: DOPA accumulation in reserpine-pretreated rat limbic region after subcutaneous administration of 50 umol/kg; Inactive; format: functional, organism-based; conditions: Limbic system
[37] = system: Rattus norvegicus; assay: DOPA accumulation in reserpine-pretreated rat striatal region after subcutaneous administration of 50 umol/kg; Inactive; format: functional, organism-based
[38] = system: Rattus norvegicus; assay: DOPA accumulation in normal rat striatal region at 12.5 umol/kg expressed as percent of control; format: functional
[39] = system: Rattus norvegicus; assay: DOPA accumulation in normal rat cortex at 12.5 umol/kg expressed as percent of control; Inactive; format: functional, organism-based
[40] = system: Rattus norvegicus; assay: DOPA accumulation in normal rat limbic region at 12.5 umol/kg expressed as percent of control; format: functional, Limbic system
[41] = system: Rattus norvegicus; assay: Locomotor activity in normal rat at 12.5 umol/kg expressed as percent of control; format: functional; method in brief: as §1
[42] = system: Rattus norvegicus; assay: Locomotor activity in normal rat at 25 umol/kg expressed as percent of control; format: functional; method in brief: as §1
[43] = system: Rattus norvegicus; assay: DOPA accumulation in normal rat striatal region at of 50 umol/kg expressed as percent of control; format: functional
[44] = system: Rattus norvegicus; assay: DOPA accumulation in reserpine-pretreated rat limbic region after subcutaneous administration of 50 umol/kg; Range is 1.1-6.5; format: functional; conditions: Limbic system, sc
[45] = system: Rattus norvegicus; assay: DOPA accumulation in reserpine-pretreated rat striatal region after subcutaneous administration of 50 umol/kg; Range is 1.7-4; format: functional; conditions: sc
[46] = system: Rattus norvegicus; assay: DOPA accumulation in normal rat cortex at of 50 umol/kg expressed as percent of control; format: functional

Work on `Oc1cccc(C2CCCN3CCCCC23)c1` (configuration not stated) yielded an IC50 [1] of 0.58 µM, an IC50 [2] of 13 µM and a Control [3] of 54%. The Control [4] was 48%, the Control [5] was 61% and the Control [6] was 142%. The Locomotor activity [7] was 14.
For `Oc1cccc(C2CCCN3CCCC23)c1` (racemic), the IC50 [1] was 0.075 µM, the IC50 [2] was 3.8 µM and the ED50 [8] was “inactive”. The ED50 [9] was 0.44 µmol/kg, the Control [10] was “inactive” and the Control [11] was “inactive”. It also gave a Control [12] of 57%, a Control [13] of 48% and a Locomotor activity [14] of 13.
With `CCCN1CCC[C@@H](c2cccc(O)c2)C1` [PRECLAMOL] the ED50 [15] was “inactive”, the ED50 [16] was 0.8 µmol/kg and the Control [17] was 74%. The ED50 [18] was 1.7 µmol/kg, the Control [19] was 147% and the Control [20] was “inactive”. For the same molecule, the Control [21] was “inactive”, the Control [22] was 95% and the Control [23] was 40%. The Locomotor activity [24] was 12.
In the case of `O=C(O)C(=O)O.Oc1cccc(C2CCC3CCCCN3C2)c1` (configuration not stated), the IC50 [1] is reported as 7.9 µM, the IC50 [2] is reported as 40 µM and the Control [3] is reported as 56%. It also gave a Control [4] of 62%, a Control [5] of 69% and a Control [6] of 220%. For the same molecule, the Locomotor activity [25] was 262.
`Oc1cccc([C@@H]2CCCN3CCCC23)c1` (some centres not stated) showed an IC50 [1] of 0.17 µM, an IC50 [2] of 6.5 µM and a Control [26] of 245%. For the same molecule, the Control [27] was 153%, the Control [28] was “inactive” and the Control [29] was 135%. It also gave a Control [13] of 72% and a Locomotor activity [14] of 21.
For `CCCN(CCc1ccsc1)C1CCc2c(O)cccc2C1` (configuration not stated), the IC50 [1] was 0.00062 µM and the IC50 [2] was 0.0088 µM.
`CCCN1CCC[C@H](c2cccc(O)c2)C1` was tested, and the ED50 [15] was “inactive”, the ED50 [16] was 1 µmol/kg and the ED50 [18] was 1.3 µmol/kg. The Control [30] was 81%, the Control [19] was 45% and the Control [31] was “inactive”. For the same molecule, the Control [21] was “inactive”, the Control [32] was 86% and the Control [33] was 40%. For the same molecule, the Control [34] was 75%, the Control [23] was 230% and the Locomotor activity [35] was 78.
With `Oc1cccc(C2=CCCN3CCCCC23)c1` (configuration not stated) the IC50 [1] was 0.32 µM, the IC50 [2] was 5.3 µM and the ED50 [8] was “inactive”. For the same molecule, the ED50 [36] was “inactive”, the ED50 [37] was “inactive” and the Control [38] was 200%. The Control [39] was “inactive”, the Control [40] was 165% and the Control [41] was 45%. For the same molecule, the Control [42] was 51%, the Control [29] was 82% and the Locomotor activity [7] was 8.
With `Oc1cccc([C@H]2CCCN3CCCC23)c1` (some centres not stated) the IC50 [1] was 0.045 µM, the IC50 [2] was 4.9 µM and the Control [43] was 46%. It also gave an ED50 [44] of 1.1 µmol/kg, an ED50 [45] of 1.7 µmol/kg and a Control [27] of 46%. For the same molecule, the Control [46] was 37%, the Control [41] was 42% and the Control [13] was 83%. For the same molecule, the Locomotor activity [14] was 25.
